Published values of several laboratories.
Target: Casein kinase I isoform delta (CSNK1D, Homo sapiens, UniProt P48730)

| Structure (SMILES) | test | conditions | endpoint | result |
| --- | --- | --- | --- | --- |
| COc1cc2c(Nc3ccc(Br)cc3F)ncnc2cc1OCC1CCN(C)CC1 | cell-free assay | 0.5 µM | remaining signal | 94.4% |
| C[C@@]1(Cc2ccc(C#N)cc2)C(=O)N(c2cc(Cl)cc(Cl)c2)c2ncc(C(=O)NC3(c4nc(C5CCC5)no4)CC3)n21 | cell-free assay, competition with immobilised ligand | 1 µM | remaining binding | 100% |
| CCCS(=O)(=O)Nc1ccc(F)c(C(=O)c2c[nH]c3ncc(-c4ccc(Cl)cc4)cc23)c1F | enzyme activity, inhibitor | 1 µM | inhibition | < 10% |
| Cc1cnc(NC2CCOCC2)nc1-n1cnc(C(=O)NC(CN)c2cc(F)cc(Cl)c2)c1 (stereo not shown) | enzyme activity, inhibitor, radiometric | 1 µM | remaining activity | 53% |
| Cc1cc(-n2nc(Cc3cc(F)cc(C(F)(F)F)c3)nc2C)ccc1C(N)=O | cell-free assay, competition with immobilised ligand | 1 µM | remaining binding | 100% |
| O=C1NC(=O)c2cc(Nc3ccc(F)cc3)c(Nc3ccc(F)cc3)cc21 | cell-free assay | 0.5 µM | remaining signal | 109% |
| O=C(Cc1cccc(Cl)c1)Nc1nc2ccccc2s1 | cell-free assay | 10 µM | inhibition | > 60% |
| CN1CC(Oc2cnc(C#N)cc2-c2ccn3nc(NC(=O)C4CC4)cc3c2)C1 | enzyme activity, inhibitor | 1 µM | inhibition | -20% |
| O=C(CSc1nc2nccnc2c(=O)n1CCc1ccccc1)Nc1nccs1 | enzyme activity, inhibitor | 10 µM | inhibition | 7% |
| CO[C@@H](C)c1c(Nc2ccc([C@H](N(C)C(=O)C3CCS(=O)(=O)CC3)C(F)(F)F)cc2)cnc2cc(Cl)nn12 | cell-free assay, competition with immobilised ligand | 1 µM | remaining binding | 88% |
| COc1cc(Nc2cnc(C#N)c(O[C@H](C)CN(C)C)n2)ncc1-c1cnn(C)c1 | enzyme activity, inhibitor, radiometric | 1 µM | remaining activity | 76% |
| COc1cc2ncnc(Nc3ccc(F)c(Cl)c3)c2cc1OCCCN1CCOCC1 | cell-free assay | 0.5 µM | remaining signal | 90.4% |
| CCCOc1ccc(OC)c(F)c1C(=O)c1ccc(C(=O)N[C@@H]2CNC[C@H]2NC(=O)c2ccc3[nH]ncc3c2)cc1 | enzyme activity, inhibitor | 10 µM | remaining activity | 43% |
| O=C(NCc1ncc(C(F)(F)F)cc1Cl)c1ccc2c(c1)C1(CCS(=O)(=O)CC1)[C@@H](C1CC1)N2S(=O)(=O)c1ccc(F)cc1 | cell-free assay, competition with immobilised ligand | 1 µM | remaining binding | 93% |
| CCN(CC)c1ccc(C2=NNC(=O)CC2C)cc1[N+](=O)[O-] (stereo not shown) | enzyme activity, inhibitor | 10 µM | remaining activity | 109% |
| O=C(Nc1cnn(-c2csc(C(=O)NC3COC3)c2)c1)Nc1c(F)cccc1Cl | enzyme activity, inhibitor | 5 µM | remaining activity | 117% |
| CNc1cccc2cc(C(=O)Nc3ccc(C(=O)O)cc3)c(=O)[nH]c12 | enzyme activity, inhibitor | 10 µM | inhibition | 25% |
| CN(c1ccnc(CNc2nc(Nc3ccc4c(c3)CC(=O)N4)ncc2C(F)(F)F)n1)S(C)(=O)=O | cell-free assay, competition with immobilised ligand | 1 µM | remaining binding | 100% |
| CC(C)(C)c1nc2c(s1)c1nc(N)ncc1c1ccc(NS(=O)(=O)c3c(F)cccc3F)c(F)c12 | enzyme activity, inhibitor, radiometric | 1 µM | remaining activity | 79% |
| FC(F)(F)Oc1cccc(-c2cnc3ccc(-c4ccncc4)nn23)c1 | enzyme activity, inhibitor, radiometric | 5 µM | activity vs control | 97% |
| COc1cc2ncnc(Nc3ccc(Oc4ccccc4)cc3C)c2cc1OC | enzyme activity, inhibitor | 1 µM | inhibition | 0% |
| CC(=O)N1CCC(c2ccc(C(=O)NC3=NCCN3)cc2C(F)(F)F)CC1 | cell-free assay, competition with immobilised ligand | 1 µM | remaining binding | 100% |
| CS(=O)(=O)CCNCc1ccc(-c2ccc3ncnc(Nc4ccc(OCc5cccc(F)c5)c(Cl)c4)c3c2)o1 | cell-free assay | 0.5 µM | remaining signal | 91.2% |
| CCCOc1ccc([C@H]2[C@H](C(=O)O)[C@@H](c3ccc4c(c3)OCO4)CN2CC(=O)Nc2c(CC)cccc2CC)cc1 | cell-free assay, competition with immobilised ligand | 1 µM | remaining binding | 80% |
| COc1cc(/C=C/C(=O)CC(=O)/C=C/c2ccc(O)c(OC)c2)ccc1O | enzyme activity, inhibitor | 1 µM | activity vs control | 105% |
